From ChEMBL document CHEMBL3102739, “Synthesis and antiproliferative activity of conformationally restricted 1,2,3-triazole analogues of combretastatins in the sea urchin embryo model and against human cancer cell lines” (Bioorg Med Chem, 2014)

Columns and labels:
B16 = assay: Cytotoxicity against mouse B16 cells by MTT assay; assay type: functional, cell-based
NCI-H322M = assay: Growth inhibition of human NCI-H322M cells after 48 hrs by SRB assay; assay type: functional
SK-MEL-2 = assay: Growth inhibition of human SK-MEL-2 cells after 48 hrs by SRB assay; assay type: functional; details: SK-MEL-2, 48 h
SNB-19 = assay: Growth inhibition of human SNB19 cells after 48 hrs by SRB assay; assay type: functional; details: SNB-19, 48 h
SW-620 = assay: Growth inhibition of human SW620 cells after 48 hrs by SRB assay; assay type: functional; details: SW-620, 48 h
M14 = assay: Growth inhibition of human M14 cells after 48 hrs by SRB assay; assay type: functional; details: M14, 48 h
MOLT-4 = assay: Growth inhibition of human MOLT4 cells after 48 hrs by SRB assay; assay type: functional; details: MOLT-4, 48 h
HCT-116 = assay: Growth inhibition of human HCT116 cells after 48 hrs by SRB assay; assay type: functional; details: HCT-116, 48 h
OVCAR-3 = assay: Growth inhibition of human OVCAR3 cells after 48 hrs by SRB assay; assay type: functional; details: OVCAR-3, 48 h
OVCAR-8 = assay: Growth inhibition of human OVCAR8 cells after 48 hrs by SRB assay; assay type: functional; details: OVCAR-8, 48 h
NCI-H460 = assay: Growth inhibition of human NCI-H460 cells after 48 hrs by SRB assay; assay type: functional; details: NCI-H460, 48 h
786-0 = assay: Growth inhibition of human 786-0 cells after 48 hrs by SRB assay; assay type: functional; details: 786-0, 48 h
SK-OV-3 = assay: Growth inhibition of human SKOV3 cells after 48 hrs by SRB assay; assay type: functional; details: SK-OV-3, 48 h
[1] = Growth inhibition of human SF539 cells after 48 hrs by SRB assay; assay type: functional; details: SF-539, 48 h
SF-268 = assay: Growth inhibition of human SF268 cells after 48 hrs by SRB assay; assay type: functional; details: SF-268, 48 h
SR = assay: Growth inhibition of human SR cells after 48 hrs by SRB assay; assay type: functional
CCRF-CEM = assay: Growth inhibition of human CCRF-CEM cells after 48 hrs by SRB assay; assay type: functional
Paracentrotus lividus [2] = assay: Antimitotic activity against sea urchin embryo model assessed as cleavage arrest of fertilized egg compound treated at 8 to 20 mins post-fertilization and 45 to 55 mins prior to first mitotic cycle completion measured 2.5 to 5.5 hrs post-fertilization; assay type: functional
Method in brief: (§1)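 Fertilized eggs are exposed 8–20 min after fertilization to 2-fold decreasing concentrations. Stocks are 10 mM in DMSO, then diluted 10-fold in 95% EtOH; final DMSO is at most 0.05% and EtOH at most 1%. Embryos are kept as a monolayer, up to 2000 embryos/mL, in filtered seawater at room temperature. The value is the threshold concentration giving cleavage alteration, embryo death before hatching or full mitotic arrest. Duplicates were run.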

RPMI-8226 = assay: Growth inhibition of human RPMI8226 cells after 48 hrs by SRB assay; assay type: functional; details: RPMI-8226, 48 h
NCI-H522 = assay: Growth inhibition of human NCI-H522 cells after 48 hrs by SRB assay; assay type: functional; details: NCI-H522, 48 h
[3] = Growth inhibition of human HCC2998 cells after 48 hrs by SRB assay; assay type: functional; details: HCC 2998, 48 h
SK-MEL-5 = assay: Growth inhibition of human SK-MEL-5 cells after 48 hrs by SRB assay; assay type: functional; details: SK-MEL-5, 48 h
[4] = Growth inhibition of human RXF393 cells after 48 hrs by SRB assay; assay type: functional; details: RXF 393, 48 h
U-251 = assay: Growth inhibition of human U251 cells after 48 hrs by SRB assay; assay type: functional; details: U-251, 48 h
[5] = Growth inhibition of human HOP92 cells after 48 hrs by SRB assay; assay type: functional; details: HOP-92, 48 h
IGROV-1 = assay: Growth inhibition of human IGROV1 cells after 48 hrs by SRB assay; assay type: functional; details: IGROV-1, 48 h
HCT-15 = assay: Growth inhibition of human HCT15 cells after 48 hrs by SRB assay; assay type: functional; details: HCT-15, 48 h
NCI-H226 = assay: Growth inhibition of human NCI-H226 cells after 48 hrs by SRB assay; assay type: functional; details: NCI-H226, 48 h
[6] = Growth inhibition of human OVCAR5 cells after 48 hrs by SRB assay; assay type: functional; details: OVCAR-5, 48 h
NCI-H23 = assay: Growth inhibition of human NCI-H23 cells after 48 hrs by SRB assay; assay type: functional; details: NCI-H23, 48 h
[7] = Growth inhibition of human UACC257 cells after 48 hrs by SRB assay; assay type: functional; details: UACC-257, 48 h
Paracentrotus lividus [8] = assay: Antimitotic activity against sea urchin embryo model assessed as cleavage alteration of fertilized egg compound treated at 8 to 20 mins post-fertilization and 45 to 55 mins prior to first mitotic cycle completion measured 2.5 to 5.5 hrs post-fertilization; assay type: functional; method in brief: as §1
A498 = assay: Growth inhibition of human A498 cells after 48 hrs by SRB assay; assay type: functional; details: A498, 48 h
COLO 205 = assay: Growth inhibition of human COLO205 cells after 48 hrs by SRB assay; assay type: functional; details: COLO 205, 48 h
K562 = assay: Growth inhibition of human K562 cells after 48 hrs by SRB assay; assay type: functional; details: K562, 48 h
HL-60(TB) = assay: Growth inhibition of human HL-60(TB) cells after 48 hrs by SRB assay; assay type: functional; details: HL-60, 48 h
ACHN = assay: Growth inhibition of human ACHN cells after 48 hrs by SRB assay; assay type: functional
TK-10 = assay: Growth inhibition of human TK10 cells after 48 hrs by SRB assay; assay type: functional; details: TK-10, 48 h
CAKI-1 = assay: Growth inhibition of human CAKI-1 cells after 48 hrs by SRB assay; assay type: functional; details: CAKI-1, 48 h
[9] = Growth inhibition of human EKVX cells after 48 hrs by SRB assay; assay type: functional
UACC-62 = assay: Growth inhibition of human UACC62 cells after 48 hrs by SRB assay; assay type: functional; details: UACC-62, 48 h
HT-29 = assay: Growth inhibition of human HT-29 cells after 48 hrs by SRB assay; assay type: functional; details: HT-29, 48 h
LOX IMVI = assay: Growth inhibition of human LOXIMVI cells after 48 hrs by SRB assay; assay type: functional
A549 = assay: Growth inhibition of human A549 cells after 48 hrs by SRB assay; assay type: functional; details: A549, 48 h
[10] = Growth inhibition of human OVCAR4 cells after 48 hrs by SRB assay; assay type: functional; details: OVCAR-4, 48 h
Malme-3M = assay: Growth inhibition of human MALME-3M cells after 48 hrs by SRB assay; assay type: functional
Paracentrotus lividus [11] = assay: Antimitotic activity against sea urchin embryo free-swimming blastula model assessed as embryo spinning compound treated at 8 to 10 hrs post-fertilization measured after 0.25 to 20 hrs; assay type: functional, Blastula stage
KM12 = assay: Growth inhibition of human KM12 cells after 48 hrs by SRB assay; assay type: functional; details: KM12, 48 h
SN12C = assay: Growth inhibition of human SN12C cells after 48 hrs by SRB assay; assay type: functional
HOP-62 = assay: Growth inhibition of human HOP62 cells after 48 hrs by SRB assay; assay type: functional; details: HOP-62, 48 h
SNB-75 = assay: Growth inhibition of human SNB75 cells after 48 hrs by SRB assay; assay type: functional; details: SNB-75, 48 h
SK-MEL-28 = assay: Growth inhibition of human SK-MEL-28 cells after 48 hrs by SRB assay; assay type: functional; details: SK-MEL-28, 48 h
SF-295 = assay: Growth inhibition of human SF295 cells after 48 hrs by SRB assay; assay type: functional; details: SF-295, 48 h
[12] = Growth inhibition of human UO31 cells after 48 hrs by SRB assay; assay type: functional; details: UO-31, 48 h

## COc1cc(/C=C\c2ccc(N)cc2)cc(OC)c1OC
B16
  IC50: 56000 nM

## COc1ccc(/C=C\c2cc(OC)c(OC)c(OC)c2)cc1O [COMBRETASTATIN A4]
NCI-H322M
  GI50: 7 nM
SK-MEL-2
  GI50: 4 nM
SNB-19
  GI50: 4 nM
SW-620
  GI50: 3 nM
M14
  GI50: 3 nM
MOLT-4
  GI50: 3 nM
HCT-116
  GI50: 3 nM
OVCAR-3
  GI50: 2 nM
OVCAR-8
  GI50: 3 nM
NCI-H460
  GI50: 3 nM
786-0
  GI50: 100 nM
SK-OV-3
  GI50: 59 nM
[1]
  GI50: 3 nM
SF-268
  GI50: 6 nM
SR
  GI50: 3 nM
CCRF-CEM
  GI50: 3 nM
Paracentrotus lividus [2]
  EC: 0.01 µM
RPMI-8226
  GI50: 3 nM
NCI-H522
  GI50: 2 nM
[3]
  GI50: 63 nM
SK-MEL-5
  GI50: 4 nM
[4]
  GI50: 2 nM
U-251
  GI50: 4 nM
[5]
  GI50: 3 nM
IGROV-1
  GI50: 15 nM
HCT-15
  GI50: 4 nM
NCI-H226
  GI50: 4 nM
[6]
  GI50: 100 nM
NCI-H23
  GI50: 3 nM
[7]
  GI50: 3 nM
Paracentrotus lividus [8]
  EC: 0.002 µM
A498
  GI50: 6 nM
COLO 205
  GI50: 100 nM
K562
  GI50: 2 nM
HL-60(TB)
  GI50: 2 nM
ACHN
  GI50: 6 nM
TK-10
  GI50: 100 nM
CAKI-1
  GI50: 26 nM
[9]
  GI50: 86 nM
UACC-62
  GI50: 6 nM
HT-29
  GI50: 100 nM
LOX IMVI
  GI50: 3 nM
A549
  GI50: 16 nM
[10]
  GI50: 14 nM
Malme-3M
  GI50: 20 nM
Paracentrotus lividus [11]
  EC: 0.05 µM
KM12
  GI50: 5 nM
SN12C
  GI50: 6 nM
HOP-62
  GI50: 3 nM
SNB-75
  GI50: 8 nM
SK-MEL-28
  GI50: 8 nM
SF-295
  GI50: 4 nM
[12]
  GI50: 19 nM
